Experimental data as given in ChEMBL document CHEMBL3108663, “Cembrane-type diterpenoids from the Chinese liverworts Chandonanthus hirtellus and C. birmensis” (J Nat Prod, 2014).

Key:
Type in all cases: functional, cell-based
DU-145 = experiment: Cytotoxicity against human DU145 cells after 24 hrs by MTT assay; conditions: DU-145, 24 h
In short: (§1)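 Cells plated 24 h before treatment, then exposed continuously to a range of compound concentrations for 24 h. MTT added and incubated 4 h at 37 °C under 5% CO2. Absorbance read at 570 nm. IC50 taken from plotted results with untreated cells set at 100%. Run at least three times; means ± SD of triplicates.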

NCI-H292 = experiment: Cytotoxicity against human NCI-H292 cells after 24 hrs by MTT assay; conditions: NCI-H292, 24 h; in short: as §1
[1] = Cytotoxicity against human A172 cells after 24 hrs by MTT assay; conditions: A 172, 24 h; in short: as §1
NCI-H1299 = experiment: Cytotoxicity against human NCI-H1299 cells after 24 hrs by MTT assay; conditions: NCI-H1299, 24 h; in short: as §1
[2] = Cytotoxicity against rat PC12 cells after 24 hrs by MTT assay; conditions: PC-12, 24 h; in short: as §1
PC-3 = experiment: Cytotoxicity against human PC3 cells after 24 hrs by MTT assay; conditions: PC-3, 24 h; in short: as §1
A549 = experiment: Cytotoxicity against human A549 cells after 24 hrs by MTT assay; conditions: A549, 24 h; in short: as §1

Structure (SMILES) | IC50 (DU-145) [µM] | IC50 (NCI-H292) [µM] | IC50 [1] [µM] | IC50 (NCI-H1299) [µM] | IC50 [2] [µM] | IC50 (PC-3) [µM] | IC50 (A549) [µM]
CC(=O)O[C@@]1(C)CCC(=O)[C@@H](C)CCC[C@]2(C)O[C@H]2C(=O)C(=C(C)C)CC1 | 43.7 | 21.4 | 23.1 | 17.2 | 24.5 | 24.3 | 31.1
CC(=O)O[C@@]1(C)CCC(=O)[C@H](C)CCC[C@]2(C)O[C@H]2C(=O)C(=C(C)C)CC1 | > 50 | 38.9 | 31.9 | 19.5 | 43.8 | 44.9 | > 50
CC(=O)O[C@@]1(C)CCC(=O)/C(C)=C/CC[C@]2(C)O[C@H]2C(=O)C(=C(C)C)CC1 | > 50 | 48.7 | 37.3 | 40.3 | 40.6 | > 50 | > 50
CC(=O)O[C@]1(C)CCC(=C(C)C)C(=O)[C@@H]2O[C@@]2(C)CC/C=C(\C)[C@H](O)CC1 | > 50 | > 50 | > 50 | 20.9 | 30.2 | > 50 | 21.5
CC(=O)O[C@@]1(C)C/C=C2\O[C@H](C[C@@H]2C)C[C@]2(C)O[C@H]2C(=O)C(=C(C)C)CC1 | > 50 | > 50 | > 50 | 28.3 | 41.1 | > 50 | > 50
CC(=O)O[C@]1(C)CCC(=C(C)C)C(=O)[C@@H]2O[C@@]2(C)C[C@H]2C[C@H](C)[C@@](O)(CC1)O2 | > 50 | > 50 | > 50 | 23.5 | 37.1 | > 50 | > 50
CC(=O)O[C@@]1(C)CCC/C(C)=C/CC[C@@]2(C)O[C@@H]2C(=O)C(=C(C)C)CC1 | > 50 | > 50 | > 50 | 41.6 | 47.1 | > 50 | > 50
CC(C)=C1CC[C@]2(C)CC[C@]3(O[C@H](C[C@@H]3C)C[C@]3(C)O[C@H]3C1=O)O2 | > 50 | > 50 | > 50 | > 50 | 36.4 | > 50 | > 50
CC(C)=C1CC[C@]2(C)CC[C@]3(O[C@H](C[C@H]3C)C[C@]3(C)O[C@H]3C1=O)O2 | > 50 | 48.1 | > 50 | > 50 | > 50 | > 50 | > 50
CC(=O)O[C@H]1C[C@]2(C)O[C@H]2CC/C(C)=C/[C@@H](OC(C)=O)[C@]2(C)[C@@H]1[C@H]([C@]1(C)CO1)C[C@@H]2OC(C)=O | > 50 | > 50 | > 50 | > 50 | > 50 | > 50 | > 50
CC(C)[C@H]1CC[C@]2(C)C[C@]3(O)C(=CC(=O)[C@H]3C)[C@@H](C)CC[C@@H]12 [ANADENSIN] | > 50 | > 50 | > 50 | 34.7 | 31.1 | > 50 | > 50
